{
  "source": "ChEMBL document CHEMBL1121409",
  "about": "“Mechanism of decomposition of N-hydroxyacetaminophen, a postulated toxic metabolite of acetaminophen” (J Med Chem, 1980)",
  "format_in_all_cases": "ADME",
  "key": {"[1]": {"assay": "The compound was tested for half life in presence of salicylate as additive (20 mM)", "in_short": "(§1)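 N-hydroxyacetaminophen at 1.5 mM initial, incubated at 37 °C in 0.2 M sodium phosphate pH 7.6, with each additive (20 mM) present before adding substrate. Aliquots were quenched in cold acetic acid (final pH ~3), or mixed with 10% FeCl3 in 0.9 M HCl and read at 540 nm. Remaining substrate was tracked by HPLC peak height (system A) or by the ferric assay. First-order disappearance gave the half-life.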"}, "[2]": {"assay": "The compound was tested for half life in presence of cysteine as additive (20 mM)", "in_short": "as §1"}, "[3]": {"assay": "The compound was tested for half life in presence of cysteamine as additive (20 mM)", "in_short": "as §1"}, "[4]": {"assay": "The compound was tested for half life in presence of phenol as additive (20 mM)", "in_short": "as §1"}, "[5]": {"assay": "The compound was tested for half life in presence of ascorbic acid as additive (20 mM)", "in_short": "as §1"}, "[6]": {"assay": "The compound was tested for half life in presence of control", "in_short": "as §1"}, "[7]": {"assay": "The compound was tested for half life in presence of cystamine as additive (20 mM)", "in_short": "as §1"}, "[8]": {"assay": "The compound was tested for half life in presence of N-acetyl cysteine as additive (20 mM)", "in_short": "as §1"}, "[9]": {"assay": "The compound was tested for half life in presence of p-Nitrosophenol as additive (20 mM)", "in_short": "as §1"}, "[10]": {"assay": "The compound was tested for half life in presence of methionine as additive (20 mM)", "in_short": "as §1"}, "[11]": {"assay": "The compound was tested for half life in presence of aspirin as additive (20 mM)", "in_short": "as §1"}, "[12]": {"assay": "The compound was tested for half life in presence of thiosulphate as additive (20 mM)", "in_short": "as §1"}, "[13]": {"assay": "The compound was tested for half life in presence of ethanol as additive (20 mM)", "in_short": "as §1"}, "[14]": {"assay": "The compound was tested for half life in presence of acetaminophen as additive (20 mM)", "in_short": "as §1"}, "[15]": {"assay": "The compound was tested for half life in presence of glycine as additive (20 mM)", "in_short": "as §1"}, "[16]": {"assay": "The compound was tested for half life in presence of pyrogallol as additive (20 mM)", "in_short": "as §1"}, "[17]": {"assay": "The compound was tested for half life in presence of dithionite as additive (20 mM)", "in_short": "as §1"}, "[18]": {"assay": "The compound was tested for half life in presence of lysine as additive (20 mM)", "in_short": "as §1"}},
  "data": [
    {"compound": "CC(=O)N(O)c1ccc(O)cc1", "values": [
      {"measurement": "half-life", "setting": "[1]", "value": 6.5, "unit": "min"},
      {"measurement": "half-life", "setting": "[2]", "value": 78, "unit": "min"},
      {"measurement": "half-life", "setting": "[3]", "value": 72, "unit": "min"},
      {"measurement": "half-life", "setting": "[4]", "value": 14, "unit": "min"},
      {"measurement": "half-life", "setting": "[5]", "value": 76, "unit": "min"},
      {"measurement": "half-life", "setting": "[6]", "value": 9.4, "unit": "min"},
      {"measurement": "half-life", "setting": "[7]", "value": 43, "unit": "min"},
      {"measurement": "half-life", "setting": "[8]", "value": 68, "unit": "min"},
      {"measurement": "half-life", "setting": "[9]", "value": 17, "unit": "min"},
      {"measurement": "half-life", "setting": "[10]", "value": 31, "unit": "min"},
      {"measurement": "half-life", "setting": "[11]", "value": 6.4, "unit": "min"},
      {"measurement": "half-life", "setting": "[12]", "value": 31, "unit": "min"},
      {"measurement": "half-life", "setting": "[13]", "value": 6.7, "unit": "min"},
      {"measurement": "half-life", "setting": "[14]", "value": 33, "unit": "min"},
      {"measurement": "half-life", "setting": "[15]", "value": 24, "unit": "min"},
      {"measurement": "half-life", "setting": "[16]", "value": 60, "unit": "min"},
      {"measurement": "half-life", "setting": "[17]", "value": 24, "unit": "min"},
      {"measurement": "half-life", "setting": "[18]", "value": 23, "unit": "min"}
    ]}
  ]
}
